The results in this text go back to ChEMBL document CHEMBL1131577, “Auxiliary agents for the peroral administration of peptide and protein drugs: synthesis and evaluation of novel pepstatin analogues” (J Med Chem, 1998).

pIC50: −log10 of the molar value.

Chain of Pepsin A (P0DJD9 whole entry): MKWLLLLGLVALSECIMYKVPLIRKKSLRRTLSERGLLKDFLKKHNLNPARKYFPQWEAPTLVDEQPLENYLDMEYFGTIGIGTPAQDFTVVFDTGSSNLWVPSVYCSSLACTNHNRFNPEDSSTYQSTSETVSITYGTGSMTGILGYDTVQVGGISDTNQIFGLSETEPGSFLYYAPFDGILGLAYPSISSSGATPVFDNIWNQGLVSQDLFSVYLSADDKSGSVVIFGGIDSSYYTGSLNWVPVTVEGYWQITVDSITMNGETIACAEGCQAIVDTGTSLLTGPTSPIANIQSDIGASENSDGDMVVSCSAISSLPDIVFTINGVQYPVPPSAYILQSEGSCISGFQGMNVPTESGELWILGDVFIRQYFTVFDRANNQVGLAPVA

The assay deals with Pepsin A (Homo sapiens, UniProt P0DJD9). Nature of the assay: Inhibitory activity against pepsin as oxidation of o-phenylenediamine by Horse radish peroxidase (Pepsin sensitive). The procedure, abridged:
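Pepsin (1 mg, 40 units, per mL of 0.05 N HCl, freshly prepared) mixed with test compound serially diluted 1:2 in DMSO, then 37.5 µg horseradish peroxidase in 0.05 N HCl added; incubated 2 h at 37 °C, then diluted 1:2 in 0.05 N HCl. Residual peroxidase oxidation of o-phenylenediamine (phosphate buffer pH 6.5, H2O2) ran 10 min at room temperature, read at 492 nm. Pepstatin dilutions served as reference.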
`CCCCC(O)[C@@H](NC(=O)[C@@H](NC(=O)[C@@H](NC(=O)OC(C)(C)C)C(C)C)C(C)C)[C@@H](C)CC` (stereo not given in full) showed a pIC50 of 4.48. With `CCCCCCCCC(O)[C@H](CC(C)C)NC(=O)[C@@H](NC(=O)[C@@H](NC(=O)OC(C)(C)C)C(C)C)C(C)C` (stereo not given in full), the pIC50 was 6.10. The molecule `CCCCCCCCC(O)[C@H](CCC)NC(=O)[C@@H](NC(=O)[C@@H](NC(=O)OC(C)(C)C)C(C)C)C(C)C` (stereo not given in full) had a pIC50 of 5.97. In turn, `CCCCC(O)[C@H](CCC)NC(=O)[C@@H](NC(=O)[C@@H](NC(=O)OC(C)(C)C)C(C)C)C(C)C` (stereo not given in full) showed a pIC50 of 6.04.

Molecule `CCCCCCCCC(O)[C@@H](NC(=O)[C@@H](NC(=O)[C@@H](NC(=O)OC(C)(C)C)C(C)C)C(C)C)[C@@H](C)CC` (stereo not given in full) showed a negative-log IC50 (pIC50) of 4.82. As to `CCCCCCC(O)[C@@H](NC(=O)[C@@H](NC(=O)[C@@H](NC(=O)OC(C)(C)C)C(C)C)C(C)C)[C@@H](C)CC` (stereo not given in full), the pIC50 is 4.57. With `CCCCCCC(O)[C@H](CCC)NC(=O)[C@@H](NC(=O)[C@@H](NC(=O)OC(C)(C)C)C(C)C)C(C)C` (stereo not given in full), the negative logarithm of the IC50 (pIC50) was 6.15.

For `CCCCC(O)[C@H](CC(C)C)NC(=O)[C@@H](NC(=O)[C@@H](NC(=O)OC(C)(C)C)C(C)C)C(C)C` (stereo not given in full), the negative-log IC50 (pIC50) was 5.91. `CCCCCCC(O)[C@H](CC(C)C)NC(=O)[C@@H](NC(=O)[C@@H](NC(=O)OC(C)(C)C)C(C)C)C(C)C` (stereo not given in full) gave a pIC50 of 6.08. The value for `CC(C)CC(=O)N[C@H](C(=O)N[C@H](C(=O)N[C@@H](CC(C)C)[C@@H](O)CC(=O)N[C@@H](C)C(=O)N[C@@H](CC(C)C)[C@@H](O)CC(=O)O)C(C)C)C(C)C` [PEPSTATIN] was 7.23.
